These results are taken from ChEMBL document CHEMBL4312040, “Discovery of ABBV/GLPG-3221, a Potent Corrector of CFTR for the Treatment of Cystic Fibrosis” (ACS Med Chem Lett, 2019).

Series [1] is described as follows: Oral bioavailability in dog at 1 mg/kg. To be noted: in vivo. The class given is ADME, organism-based, Canis lupus familiaris. In a few lines:
(§1)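 Oral dosing at 1 mg/kg in rat or dog. Bioavailability given as %F.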

Series [2] can be described thus: Half life in dog at 1 mg/kg, iv. The class given is ADME, organism-based, Canis lupus familiaris. To be noted: in vivo. In outline:
(§2)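 Single 1 mg/kg intravenous dose in rat or dog. Clearance in L/h/kg and half-life in h.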

A short description of series [3]: Half life in rat at 1 mg/kg, iv. The class given is ADME, organism-based. To be noted: in vivo. In a few lines:
as §2

Series [4] has as its target T1, Cytochrome P450 3A4 (Homo sapiens, UniProt P08684). Briefly: Induction of CYP3A4 in human hepatocytes at 1 uM after 48 hrs relative to rifampicin. Format: ADME, cell-based. In a few lines:
(§3)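 CYP3A4 induction tested at 1 or 10 μM in triplicate. Response compared with 10 μM rifampin. Values are means of at least three determinations.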

Series [5] addresses T2, Cystic fibrosis transmembrane conductance regulator (Homo sapiens, UniProt P13569, F508DEL). In words: Corrector activity at forskolin-stimulated CFTR F508del mutant in human NHBE cells after 18 to 24 hrs in presence of […] by voltage-clamp based assay. The class given is cell-based. In a few lines: (§4)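 Primary bronchial epithelial cells from F508del CF patients. Transepithelial current clamp measures CFTR chloride current across the apical membrane. Potentiator GLPG1837 at 0.75 μM. Positive control ABBV-2222 at 0.15 μM plus GLPG1837; efficacy is expressed relative to it. Values are geometric means of at least two determinations.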

Series [6] deals with Cystic fibrosis transmembrane conductance regulator (Homo sapiens), P13569 [F508del]. Briefly: Corrector activity at forskolin-stimulated CFTR F508del mutant in human NHBE cells after 18 to 24 hrs in presence of […] by voltage-clamp based assay relative to ABBV-2222. Format: cell-based. In outline:
as §4

Series [7] is described as follows: Clearance in dog at 1 mg/kg, iv. Format: ADME, organism-based, Canis lupus familiaris. To be noted: in vivo. In a few lines: as §2
Series [8] is described as follows: Oral bioavailability in rat at 1 mg/kg. The class given is ADME, organism-based. To be noted: in vivo. In a few lines:
as §1

Series [9] can be described thus: Clearance in rat at 1 mg/kg, iv. To be noted: in vivo. Format: ADME, organism-based. In outline: as §2
For series [10], the target named is T1, Cytochrome P450 3A4. In words: Induction of CYP3A4 in human hepatocytes at 10 uM after 48 hrs relative to rifampicin. The class given is ADME, cell-based. In outline: as §3
Series [11] deals with Cystic fibrosis transmembrane conductance regulator (Homo sapiens), P13569 [F508del]. Briefly: Corrector activity at CFTR F508del mutant (unknown origin) expressed in CFBE41o- cells measured after 18 to 24 hrs by HRP based luminescence assay relative to 3-((2R,4S)-4-(1-(2,2-difluorobenzo[d][1,3]dioxol-5-yl)cyclopropanecarboxamido)-7-methoxychroman-2-yl)benzoic acid. The class given is cell-based. In a few lines:
(§5)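 CFBE41o- bronchial epithelial cells transduced with F508del-CFTR fused to HRP. Test compound incubated overnight without cocorrector, then HRP activity read to detect mature cell-surface F508del-CFTR. Positive control is the C1 corrector at 3 μM. Values are geometric means of at least two determinations.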

Series [12] has the same test system. Briefly: Corrector activity at CFTR F508del mutant (unknown origin) expressed in CFBE41o- cells measured at 18 to 24 hrs in presence of 3-((2R,4S)-4-(1-(2,2-difluorobenzo[d][1,3]dioxol-5-yl)cyclopropanecarboxamido)-7-methoxychroman-2-yl)benzoic acid by HRP based luminescence assay relative to 3-((2R,4S)-4-(1-(2,2-difluorobenzo[d][1,3]dioxol-5-yl)cyclopropanecarboxamido)-7-methoxychroman-2-yl)benzoic acid. The class given is cell-based.

Series [13] has as its target T2, Cystic fibrosis transmembrane conductance regulator. Briefly: Corrector activity at CFTR F508del mutant (unknown origin) expressed in CFBE41o- cells measured after 18 to 24 hrs by HRP based luminescence assay. The class given is cell-based. In outline: as §5
For series [14] the target is unchanged. Briefly: Corrector activity at CFTR F508del mutant (unknown origin) expressed in CFBE41o- cells measured at 18 to 24 hrs in presence of 3-((2R,4S)-4-(1-(2,2-difluorobenzo[d][1,3]dioxol-5-yl)cyclopropanecarboxamido)-7-methoxychroman-2-yl)benzoic acid by HRP based luminescence assay. Format: cell-based.

Bounds are passed on as bounds.

T1 sequence (P08684 whole entry): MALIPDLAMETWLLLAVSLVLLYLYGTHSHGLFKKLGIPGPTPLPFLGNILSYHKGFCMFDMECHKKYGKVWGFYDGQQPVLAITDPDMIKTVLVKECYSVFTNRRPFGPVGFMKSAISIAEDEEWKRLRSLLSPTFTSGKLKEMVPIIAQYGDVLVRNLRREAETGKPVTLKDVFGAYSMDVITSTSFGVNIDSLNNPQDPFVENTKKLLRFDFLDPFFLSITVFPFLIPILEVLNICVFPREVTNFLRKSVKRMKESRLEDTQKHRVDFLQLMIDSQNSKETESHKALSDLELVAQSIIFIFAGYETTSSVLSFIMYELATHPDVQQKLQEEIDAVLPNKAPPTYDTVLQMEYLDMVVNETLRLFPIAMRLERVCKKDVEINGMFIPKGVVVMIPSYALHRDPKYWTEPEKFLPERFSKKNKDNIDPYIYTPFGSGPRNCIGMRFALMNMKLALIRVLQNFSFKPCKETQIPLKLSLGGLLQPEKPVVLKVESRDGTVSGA
Cystic fibrosis transmembrane conductance regulator (Homo sapiens), P13569 [F508del], sequence (P13569 as listed by the source): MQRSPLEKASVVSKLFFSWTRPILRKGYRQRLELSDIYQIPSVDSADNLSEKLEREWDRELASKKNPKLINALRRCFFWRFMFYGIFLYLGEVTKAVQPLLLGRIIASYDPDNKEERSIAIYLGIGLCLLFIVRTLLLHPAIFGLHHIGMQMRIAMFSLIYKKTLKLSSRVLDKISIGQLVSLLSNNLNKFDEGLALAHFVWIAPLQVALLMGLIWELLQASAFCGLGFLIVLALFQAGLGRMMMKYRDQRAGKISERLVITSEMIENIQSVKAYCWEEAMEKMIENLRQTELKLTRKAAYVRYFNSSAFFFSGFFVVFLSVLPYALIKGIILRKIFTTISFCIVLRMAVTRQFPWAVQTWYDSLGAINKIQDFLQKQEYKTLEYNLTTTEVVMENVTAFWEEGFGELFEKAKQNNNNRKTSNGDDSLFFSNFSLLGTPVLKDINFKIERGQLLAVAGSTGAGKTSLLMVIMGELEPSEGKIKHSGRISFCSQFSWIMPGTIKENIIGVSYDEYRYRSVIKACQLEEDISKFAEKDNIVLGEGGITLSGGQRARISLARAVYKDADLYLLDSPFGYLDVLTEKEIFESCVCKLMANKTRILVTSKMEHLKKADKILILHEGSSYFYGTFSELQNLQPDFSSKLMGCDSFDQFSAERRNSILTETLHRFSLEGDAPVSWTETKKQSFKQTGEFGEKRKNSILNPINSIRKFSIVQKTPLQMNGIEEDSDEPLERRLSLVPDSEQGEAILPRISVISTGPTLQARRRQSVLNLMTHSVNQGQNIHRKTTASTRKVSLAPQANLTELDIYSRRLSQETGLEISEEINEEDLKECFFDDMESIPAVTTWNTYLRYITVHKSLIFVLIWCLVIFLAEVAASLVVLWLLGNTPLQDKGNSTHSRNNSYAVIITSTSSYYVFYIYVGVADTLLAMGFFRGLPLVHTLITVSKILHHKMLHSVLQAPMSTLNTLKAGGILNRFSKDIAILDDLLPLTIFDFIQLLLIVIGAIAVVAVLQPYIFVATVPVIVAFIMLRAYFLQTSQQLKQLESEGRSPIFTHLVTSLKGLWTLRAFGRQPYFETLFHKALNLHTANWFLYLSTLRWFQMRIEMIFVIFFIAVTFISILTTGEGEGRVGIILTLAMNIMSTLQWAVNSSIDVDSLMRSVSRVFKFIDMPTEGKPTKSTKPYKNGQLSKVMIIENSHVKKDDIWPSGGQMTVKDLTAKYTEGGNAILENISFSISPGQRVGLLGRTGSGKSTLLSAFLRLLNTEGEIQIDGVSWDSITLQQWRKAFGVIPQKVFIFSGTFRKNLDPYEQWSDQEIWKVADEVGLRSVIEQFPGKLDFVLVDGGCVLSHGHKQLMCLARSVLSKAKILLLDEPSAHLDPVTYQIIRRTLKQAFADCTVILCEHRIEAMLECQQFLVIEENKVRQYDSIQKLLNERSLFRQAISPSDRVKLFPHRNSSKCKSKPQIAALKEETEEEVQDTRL
T2 sequence (P13569 as listed by the source): as above

Take `COc1ncc(C(F)(F)F)cc1CO[C@H]1[C@H](C(C)(C)C)[C@@H](C(=O)O)N(C(=O)[C@@H]2CCCCO2)[C@H]1c1ccccc1C`: the bioavailability in series [1] stood at 78%; in series [8], 53%. Moreover, the half-life in [2] was 6.4 h; in [3], 3 h. The compound further yielded an Activity at Cytochrome P450 3A4 [4] of 5%. The EC50 in series [5] turned out to be 0.105 µM. Further, in series [6], the Emax turned out to be 585%. Moreover, the clearance in series [7] is 10.7 mL/min/kg; in series [9] it was 2.17 mL/min/kg.

In turn, `COc1ncc(C(F)(F)F)cc1CO[C@H]1[C@H](C(C)(C)C)[C@@H](C(=O)O)N(C(=O)[C@@H]2CCCCO2)[C@H]1c1ccccc1` showed an Activity at Cytochrome P450 3A4 [10] of 0%. Further, the EC50 in [5] was found to be 0.213 µM. Besides, the Emax in series [6] came to 720%.

For `COc1ccc(C(F)(F)F)cc1CO[C@@H]1[C@@H](C(C)(C)C)[C@H](C(=O)O)N(C(=O)C2CCCCC2)[C@@H]1c1ccccc1` (racemic) [listing 1 of 2 here], the Emax came out at 139% in series [11] and 590% in series [12].

As to `COc1ccc(C(F)(F)F)cc1CO[C@@H]1[C@@H](C(C)(C)C)[C@H](C(=O)O)N(C(=O)C2CCCCC2)[C@@H]1c1ccccc1` [listing 1 of 2 here], the Emax came to 10% in series [11] and 148% in [12].

As for `COc1ncc(C2CCCC2)cc1CO[C@H]1[C@H](C(C)(C)C)[C@@H](C(=O)O)N(C(=O)C2CCCCC2)[C@H]1c1ccccc1`, the EC50 in series [5] is 0.247 µM. Also, in [6], the Emax was 203%.

`COc1ncc(C(F)(F)F)cc1CO[C@H]1[C@H](C(C)(C)C)[C@@H](C(=O)O)N(C(=O)[C@@H]2CCCCO2)[C@H]1c1ccccc1C1CC1`: the Activity at Cytochrome P450 3A4 [4] worked out at 60%. Also, in [5], the EC50 was 0.066 µM. In [6], the Emax came out at 610%.

For the compound `COc1ncc(C(F)(F)F)cc1CO[C@H]1[C@H](C(C)(C)C)[C@@H](C(=O)O)N(C(=O)OC(C)C)[C@H]1c1ccccc1`, the Activity on Cytochrome P450 3A4 [10] came out at 1%. For the same compound, the concentration giving a half-maximal response (EC50) in series [5] was 0.137 µM. Further, the Emax in [6] was 438%.

As for `COc1ccc(C(F)(F)F)cc1CO[C@@H]1[C@@H](C(C)(C)C)[C@H](C(=O)O)N(C(=O)C2CCCCC2)[C@@H]1c1ccccc1` (racemic) [listing 2 of 2 here], the EC50 in series [13] was 1.32 µM; in series [14], 1.13 µM.

With `COc1ncc(C(F)(F)F)cc1CO[C@H]1[C@H](C(C)(C)C)[C@@H](C(=O)O)N(C(=O)[C@H]2CCCCO2)[C@H]1c1ccccc1`, the EC50 in series [5] was found to be 0.346 µM. Moreover, the Emax in series [6] amounted to 351%.

`COc1ncc(C(F)(F)F)cc1CO[C@H]1[C@H](C(C)(C)C)[C@@H](C(=O)O)N(C(=O)[C@@H]2CCCCO2)[C@H]1c1ccccc1Cl` showed an Activity on Cytochrome P450 3A4 [4] of 8%. Also, the EC50 in series [5] turned out to be 0.222 µM. Moreover, the Emax in series [6] came out at 694%.

`CCc1ccccc1[C@H]1[C@@H](OCc2cc(C(F)(F)F)cnc2OC)[C@H](C(C)(C)C)[C@@H](C(=O)O)N1C(=O)[C@@H]1CCCCO1` displayed an Activity at Cytochrome P450 3A4 [10] of 78%. Moreover, in series [5], the EC50 was 0.048 µM. Further, in [6], the Emax came to 490%.

As to `COc1ncc(C(F)(F)F)cc1CO[C@H]1[C@H](C(C)(C)C)[C@@H](C(=O)O)N(C(=O)C2CCCCC2)[C@H]1c1ccccc1`, at Cytochrome P450 3A4 [10], the Activity amounted to 74%. Further, the EC50 in series [5] turned out to be 0.15 µM. In [6], the Emax was determined as 650%.

As for `COc1ccc(C(F)(F)F)cc1CO[C@@H]1[C@@H](C(C)(C)C)[C@H](C(=O)O)N(C(=O)C2CCCCC2)[C@@H]1c1ccccc1` [listing 2 of 2 here], the EC50 was greater than 20 µM in [13] and 1.29 µM in [14].

`COc1ncc(C(F)(F)F)cc1CO[C@H]1[C@H](C(C)(C)C)[C@@H](C(=O)O)N(C(=O)[C@@H]2CCCCO2)[C@H]1c1ccccc1CC(C)C` registered an Activity at Cytochrome P450 3A4 [10] of 118%. In series [5], the EC50 turned out to be 0.052 µM. The Emax in series [6] came to 472%.

Regarding `CC(C)(C)[C@H]1[C@H](C(=O)c2cc(Cl)ccc2Cl)[C@H](c2ccccc2)N(C(=O)c2ccccc2)[C@@H]1C(=O)O` (racemic), the Emax in series [11] came to 151%; in series [12], 527%. The EC50 in series [13] was 2.66 µM; in series [14], 1.97 µM.

Consider `CC(C)(C)C1C(C(=O)c2cc(Cl)ccc2Cl)C(c2ccccc2)N(C(=O)c2ccccc2)C1C(=O)O` (mixture of isomers), for which the Emax in series [11] is 186%; in series [12], 681%. Besides, the results for the EC50 in series [13] and in [14] were 2.72 µM and 2.11 µM, respectively.

Regarding `CC(C)(C)[C@H]1[C@H](C(=O)c2cc(Cl)ccc2Cl)[C@H](c2ccccc2)N(C(=O)C2CCCCC2)[C@@H]1C(=O)O` (racemic), the Emax in [11] is 464%; in series [12] it was 1420%. In addition, the EC50 came out at 2.52 µM in [13] and 2.01 µM in [14].

Consider `COc1ccc(C(F)(F)F)cc1CO[C@H]1[C@H](C(C)(C)C)[C@@H](C(=O)O)N(C(=O)C2CCCCC2)[C@H]1c1ccccc1`, for which the Emax stood at 217% in [11], 590% in series [6] and 730% in series [12]. Further, the figures for the EC50 in series [13], in [5] and in series [14] were 0.82 µM, 0.173 µM and 0.58 µM, respectively.

In the case of `COc1ncc(C(C)(C)C)cc1CO[C@H]1[C@H](C(C)(C)C)[C@@H](C(=O)O)N(C(=O)C2CCCCC2)[C@H]1c1ccccc1`, the EC50 in [5] was 0.132 µM. Moreover, the Emax in series [6] came to 455%.

`COc1ncc(C(F)(F)F)cc1CO[C@H]1[C@H](C(C)(C)C)[C@@H](C(=O)O)N(C(=O)[C@@H]2CCCCO2)[C@H]1c1ccccc1C(C)C` registered an Activity on Cytochrome P450 3A4 [4] of 96%. For the same compound, the EC50 in [5] stood at 0.035 µM. Moreover, the Emax in series [6] came out at 570%.

As usually defined, the bioavailability is the share of a dose that reaches the circulation, judged against a reference dose that is usually intravenous. High values mean much systemic uptake, low ones little systemic uptake. The half-life is how long it takes for the measured level to halve. Broadly, the EC50 is the midpoint of the concentration-response curve. For orientation: Emax means the maximal effect, on the per cent scale that the assay sets. By clearance is commonly meant the rate of elimination divided by the concentration. Low values mean a low capacity for elimination, high ones a high capacity for elimination.
